HNF4A DNA FP – change in binding of human HNF4 alpha to DNA; P41235; HNF4a-FITC DNA binding, fluorescence polarization, 1 h; activity change, % at 10 µM; actives 0.3% (n = 360,000); in the data active means activity change above about 30%, passing the limit was not always enough
Rpn11 inh – blocks the human proteasome subunit Rpn11. calls only at 20 µM. actives 0.59% (n = 360,000). human 26S proteasome, Ub4-pepOG fluorescence polarization; 20S core pre-blocked with epoxomicin;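 active means inhibition at 20 µM, scaled to each plate's controls, above about 33%, limit read from the data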
Target sequence (O00487 whole entry, looked up): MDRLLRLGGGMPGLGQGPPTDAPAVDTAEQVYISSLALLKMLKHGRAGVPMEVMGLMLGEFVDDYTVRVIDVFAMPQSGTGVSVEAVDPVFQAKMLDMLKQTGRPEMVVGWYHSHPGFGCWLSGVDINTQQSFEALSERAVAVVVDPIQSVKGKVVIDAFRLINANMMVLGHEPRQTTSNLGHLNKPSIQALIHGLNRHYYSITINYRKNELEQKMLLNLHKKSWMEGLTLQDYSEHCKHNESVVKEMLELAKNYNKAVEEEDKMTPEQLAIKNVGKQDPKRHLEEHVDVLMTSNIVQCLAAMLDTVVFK
CSN inh – CSN deneddylation inhibition | AID 651999 | inhibition, % at 12.5 µM | Purified CSN, SCF-Nedd8-OG deneddylation, fluorescence polarization | Q92905 | actives 0.38% (n = 360,000);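 active means pattern-corrected inhibition above about 35%, with an unprinted fluorescence ratio check between 0.5 and 1.5, limit read from the data, passing the limit was not always enough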;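 further: 0% = enzyme with substrate and 100% = substrate without enzyme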
Target sequence (Q92905 whole entry, looked up, one chain of several): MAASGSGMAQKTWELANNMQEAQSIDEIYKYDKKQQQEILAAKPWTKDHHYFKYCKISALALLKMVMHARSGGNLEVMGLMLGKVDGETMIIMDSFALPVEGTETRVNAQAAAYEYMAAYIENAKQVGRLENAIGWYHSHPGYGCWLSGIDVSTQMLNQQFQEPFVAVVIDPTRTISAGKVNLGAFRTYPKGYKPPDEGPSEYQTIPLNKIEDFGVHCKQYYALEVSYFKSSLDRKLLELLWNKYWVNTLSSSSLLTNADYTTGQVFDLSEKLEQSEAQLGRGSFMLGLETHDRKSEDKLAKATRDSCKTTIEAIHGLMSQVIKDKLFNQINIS
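assay system = purified human Csn5 enzyme expressed in HEK293T cells | amount = 0.24 nM enzyme | buffer or medium = Tris/NaCl/DTT buffer, pH 7.5 | reagent = 10 nM SCFSkp2-Nedd8OG | compound = one concentration, 12.5 µM, 0.25% DMSO | times = 90 min reaction at room temperature | signal = FP | read-out basis = % inhibition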
CRFBP-R2 block – blocks CRF-induced signaling of the CRF-BP/CRF-R2 complex; AID 588475; actives 0.59% (n = 350,000); HEK293 CRF-R2/CRF-BP, CRF-induced calcium fluorescence; inhibition, % at 11.8 µM;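 active means inhibition of the ligand-induced calcium signal above about 50% at the single tested concentration, limit read from the data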
TPT1 inhibitor – C. albicans TPT1 enzyme inhibition; recombinant caTPT1, FP RNA substrate dephosphorylation; inhibition, % at 5 µM; actives 0.81% (n = 300,000);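 active means inhibition above the mean of all tested compounds plus 3 SD, set per screening campaign, cut at about 24% in these data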;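 further: plate controls were DMSO alone for no effect and ferristatin control at 100 nM for full effect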
CRFR2-BP ag – agonists of human CRF-binding protein/CRF-R2 receptor complex; HEK293 CRF-R2/CRF-BP, calcium dye fluorescence (FLIPR); percent of saturating CRF peptide response; activation, % at 13.2 µM; actives 0.46% (n = 350,000);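 active means activation of at least 50%, plus an integration ratio under a set limit after plate pattern correction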;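 further: plate controls were neutral control wells without compound for no effect and CRF at EC100 for full effect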
An asterisk follows results filed as active. Sampled rows, rich in hits. Any-hit rate of the full collection: about 2.3%.

Screening O=C(CCc1nc(-c2ccccn2)no1)NCc1ccc2c(c1)OCO2 returned HNF4A DNA FP -3, Rpn11 inh inactive, CSN inh -4, CRFBP-R2 block 11, TPT1 inhibitor -2 and CRFR2-BP ag 1.
`O=C(NC1(C(F)(F)F)C(=O)Nc2c1c(=O)[nH]c(=O)n2Cc1ccccc1)c1ccc(Cl)cc1` (stereo not given) gave HNF4A DNA FP 1, Rpn11 inh inactive, CSN inh -1, CRFBP-R2 block 62*, TPT1 inhibitor -4 and CRFR2-BP ag 0.
Screening Cc1cc(C(=O)Nc2cccc(O)c2)c(C)o1 returned HNF4A DNA FP 60*, Rpn11 inh inactive, CSN inh -2, CRFBP-R2 block -4, TPT1 inhibitor -2 and CRFR2-BP ag 1.
For CCOc1cc(-c2cc(-c3ccccc3)nc(N)c2C#N)ccc1O the results were HNF4A DNA FP 28*, Rpn11 inh inactive, CSN inh 1, CRFBP-R2 block 33, TPT1 inhibitor 0 and CRFR2-BP ag -1.
`COc1ccccc1C1CC(c2cccc(NS(C)(=O)=O)c2)=NN1S(=O)(=O)c1ccccc1` (stereo not given) gave HNF4A DNA FP 81*, Rpn11 inh inactive, CSN inh 22, CRFBP-R2 block -4, TPT1 inhibitor 1 and CRFR2-BP ag 1.
`O=C(O)c1ccc(-c2nc(-c3ccc(Cl)cc3)cs2)cc1` gave HNF4A DNA FP -6, Rpn11 inh inactive, CSN inh -3, CRFBP-R2 block 53* and CRFR2-BP ag -3.
`CCOC(=O)c1ccc(NC(=S)Nc2ccc(C)cc2)cc1` gave HNF4A DNA FP -1, Rpn11 inh inactive, CSN inh -1, CRFBP-R2 block 2, TPT1 inhibitor -2 and CRFR2-BP ag -1.
For O=C(O)c1ccc(-c2nc(-c3ccc(Cl)cc3Cl)cs2)cc1 the results were HNF4A DNA FP -1, Rpn11 inh inactive, CSN inh 6, CRFBP-R2 block 67*, TPT1 inhibitor 1 and CRFR2-BP ag -2.
`O=C(COC(=O)CCc1nc2ccccc2s1)Nc1ccc(Cl)cn1` gave HNF4A DNA FP 3, Rpn11 inh inactive, CSN inh 2, CRFBP-R2 block -24, TPT1 inhibitor 3 and CRFR2-BP ag 0.
For CCCn1cc(S(=O)(=O)c2ccccc2)c(=O)c2cc(OCC)ccc21 the results were HNF4A DNA FP 5, Rpn11 inh inactive, CSN inh 3, CRFBP-R2 block 75*, TPT1 inhibitor 0 and CRFR2-BP ag 1.
Cc1[nH]c(=O)[nH]c(=O)c1S(=O)(=O)N1CCCC(C(=O)N2CCN(c3ccccc3Cl)CC2)C1 (stereo not given) was read as HNF4A DNA FP 0, Rpn11 inh inactive, CSN inh -1, CRFBP-R2 block 74*, TPT1 inhibitor 0 and CRFR2-BP ag -3.
For O=C(Nc1ccccc1N1CCCC1)c1ccccc1F the results were HNF4A DNA FP 38*, Rpn11 inh inactive, CSN inh 0, CRFBP-R2 block 14, TPT1 inhibitor -2 and CRFR2-BP ag 0.
Screening CCOc1ccccc1Oc1coc2cc(O)ccc2c1=O returned HNF4A DNA FP -3, Rpn11 inh inactive, CSN inh -4, CRFBP-R2 block 30, TPT1 inhibitor 2 and CRFR2-BP ag -2.
`CC(C)c1nc2cc(C(=O)NC(c3cccnc3)C(F)(F)F)ccc2o1` (stereo not given) gave HNF4A DNA FP 0, Rpn11 inh inactive, CSN inh -4, CRFBP-R2 block 8, TPT1 inhibitor -1 and CRFR2-BP ag -2.
Screening CCCCCCCCNS(=O)(=O)CCNCc1ccc(OC)cc1 returned HNF4A DNA FP 0, Rpn11 inh inactive, CSN inh -3, CRFBP-R2 block 115* and CRFR2-BP ag -1.
Screening CC(=O)Nc1ccc(NC(=S)NC(=O)c2cc3ccccc3o2)cc1 returned HNF4A DNA FP -1, Rpn11 inh inactive, CSN inh -7, CRFBP-R2 block -7, TPT1 inhibitor -3 and CRFR2-BP ag -4.
Cc1c(C(=O)Nc2cccc(Oc3ccccc3)c2)sc(=O)n1Cc1ccc(F)cc1 was read as HNF4A DNA FP -2, Rpn11 inh inactive and CSN inh -5.
CN(C)S(=O)(=O)c1ccc(NC(=O)c2cc(-c3cccs3)nc3ccccc23)cc1 was read as HNF4A DNA FP 0, Rpn11 inh inactive, CSN inh -2, CRFBP-R2 block -20, TPT1 inhibitor 1 and CRFR2-BP ag 6.
Screening CCN(C(=O)CCN1C(=O)S/C(=C\c2ccccc2)C1=O)C1CCS(=O)(=O)C1 (stereo not given) returned HNF4A DNA FP 1, Rpn11 inh inactive, CSN inh 1, CRFBP-R2 block -16, TPT1 inhibitor -2 and CRFR2-BP ag 0.
Screening O=C(Oc1ccc2c(c1)C(=O)c1ccccc1CO2)c1ccccc1 returned HNF4A DNA FP 1, Rpn11 inh inactive, CSN inh 1, CRFBP-R2 block -15, TPT1 inhibitor -3 and CRFR2-BP ag 6.
`N#Cc1ccc(NC(=O)COC(=O)CSc2nnc(-c3ccc(Cl)cc3)o2)cc1` gave HNF4A DNA FP 2, Rpn11 inh inactive, CSN inh 3, CRFBP-R2 block 52*, TPT1 inhibitor 0 and CRFR2-BP ag 4.
Screening CCN(c1ccc(NS(=O)(=O)c2cc(Cl)ccc2Cl)cc1)C(C)C returned HNF4A DNA FP 0, Rpn11 inh inactive, CSN inh -15, CRFBP-R2 block 55*, TPT1 inhibitor 2 and CRFR2-BP ag -4.
`CCc1ccc(NC(=O)CSc2nc(N)c(NC(=O)c3ccc(F)c(F)c3)c(=O)[nH]2)cc1` gave HNF4A DNA FP 0, Rpn11 inh inactive, CSN inh 3, CRFBP-R2 block 52*, TPT1 inhibitor 0 and CRFR2-BP ag 0.
Screening COC(=O)C1CSc2[nH]c(=O)sc2C1c1ccc(O)c(OC)c1 (stereo not given) returned HNF4A DNA FP -3, Rpn11 inh inactive, CSN inh -4, CRFBP-R2 block 77*, TPT1 inhibitor -3 and CRFR2-BP ag -1.
`c1ccc(CSC2=NCCCN2)cc1` gave HNF4A DNA FP 4, Rpn11 inh inactive, CSN inh -2, CRFBP-R2 block 19, TPT1 inhibitor 0 and CRFR2-BP ag -1.
CCOC(=O)c1sc(NC(=O)CN(CC(C)C)CC(C)C)c(C(=O)OCC)c1C was read as HNF4A DNA FP 6, Rpn11 inh inactive, CSN inh -3, CRFBP-R2 block 74*, TPT1 inhibitor -2 and CRFR2-BP ag -1.
For COc1ccnc(CSC(N)=Nc2ccc(F)cc2)c1 the results were HNF4A DNA FP 0, Rpn11 inh inactive, CSN inh -4, CRFBP-R2 block 86*, TPT1 inhibitor 1 and CRFR2-BP ag 6.
